From paper PMC9042899 (RSC Advances, 2021)

target: AP; experiment: not given; details: traditional AP inhibitors; ref 34g; cited from earlier work

SMILES	Ki [µM]
Cn1c(=O)c2[nH]cnc2n(C)c1=O [theophylline]	82
c1ccc([C@H]2CN3CCSC3=N2)cc1 [levamisole]	16

target: CIAP (calf intestinal alkaline phosphatase) (Bos taurus, UniProt P19111); experiment: Alkaline phosphatase; type: biochemical; details: Alkaline phosphatase IC50 ± SEM, CIAP, substrate p-NPP, pH 9.5, 37 °C; mean ± SEM; NA = No activity
Sequence (P19111 20-506 limits assumed): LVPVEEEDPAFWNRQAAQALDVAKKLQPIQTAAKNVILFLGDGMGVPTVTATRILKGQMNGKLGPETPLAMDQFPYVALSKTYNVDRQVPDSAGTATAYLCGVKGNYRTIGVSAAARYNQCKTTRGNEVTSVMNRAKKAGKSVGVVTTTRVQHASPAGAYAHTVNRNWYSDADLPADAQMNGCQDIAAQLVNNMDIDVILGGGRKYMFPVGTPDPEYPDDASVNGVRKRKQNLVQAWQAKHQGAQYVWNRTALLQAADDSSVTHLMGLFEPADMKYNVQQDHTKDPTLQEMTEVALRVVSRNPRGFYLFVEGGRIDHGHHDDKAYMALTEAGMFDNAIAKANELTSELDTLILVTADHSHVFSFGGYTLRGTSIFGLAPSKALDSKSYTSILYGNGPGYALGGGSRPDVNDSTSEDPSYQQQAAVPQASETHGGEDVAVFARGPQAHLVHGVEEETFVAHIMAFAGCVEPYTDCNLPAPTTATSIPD

SMILES	IC50 [µM]
O=C1C(=Cc2cccs2)Oc2cc(Cl)cc([N+](=O)[O-])c21 [Compound 19, 6-Chloro-4-nitro-2-(thiophen-2-ylmethylene)benzofuran-3(2H)-one]	5.88 ± 0.083
O=C1C(=Cc2ccc(F)cc2)Oc2cc(Cl)cc([N+](=O)[O-])c21 [Compound 17, 6-Chloro-2-(4-fluorobenzylidene)-4-nitrobenzofuran-3(2H)-one]	4.88 ± 0.086
Cc1ccc(C=C2Oc3cc(Cl)cc([N+](=O)[O-])c3C2=O)c(C)c1 [Compound 18, 6-Chloro-2-(2,4-dimethylbenzylidene)-4-nitrobenzofuran-3(2H)-one]	1.15 ± 0.043
O=C1C(=Cc2ccc(Cl)cc2)Oc2cc(Br)cc(Br)c21 [Compound 12, 4,6-Dibromo-2-(4-chlorobenzylidene)benzofuran-3(2H)-one]	2.16 ± 0.048
CN(C)c1ccc(C=C2Oc3cc(Cl)cc([N+](=O)[O-])c3C2=O)cc1 [Compound 15, 6-Chloro-2-(4-(dimethylamino)benzylidene)-4-nitrobenzofuran-3(2H)-one]	2.15 ± 0.056
O=C1C(=Cc2ccc(Cl)cc2)Oc2cc(Cl)cc([N+](=O)[O-])c21 [Compound 16, 6-Chloro-2-(4-chlorobenzylidene)-4-nitrobenzofuran-3(2H)-one]	2.13 ± 0.034
CCCOc1ccc(C=C2Oc3cc(Cl)cc([N+](=O)[O-])c3C2=O)cc1OC [Compound 21, 6-Chloro-2-(3-methoxy-4-propoxybenzylidene)-4-nitrobenzofuran-3(2H)-one]	2.33 ± 0.059
O=C(C=Cc1ccc(Cl)cc1)c1cc(Br)cc(Br)c1O [Compound 2, 3-(4-Chlorophenyl)-1-(3,5-dibromo-2-hydroxyphenyl)prop-2-en-1-one]	6.23 ± 0.098
O=C(C=Cc1ccco1)c1cc(Br)cc(Br)c1O [Compound 1, 1-(3,5-Dibromo-2-hydroxyphenyl)-3-(furan-2-yl)prop-2-en-1-one]	4.31 ± 0.154
O=C1C(=Cc2ccc(C(F)(F)F)cc2)Oc2cc(Br)cc(Br)c21 [Compound 13, 4,6-Dibromo-2-(4-(trifluoromethyl)benzylidene)benzofuran-3(2H)-one]	5.79 ± 0.081
O=C1C(=Cc2ccco2)Oc2cc(Br)cc(Br)c21 [Compound 14, 4,6-Dibromo-2-(furan-2-ylmethylene)benzofuran-3(2H)-one]	4.66 ± 0.051
COc1ccc(C=C2Oc3cc(Cl)cc([N+](=O)[O-])c3C2=O)cc1 [Compound 20, 6-Chloro-2-(4-methoxybenzylidene)-4-nitrobenzofuran-3(2H)-one]	1.05 ± 0.029

Next, values leading:

IC50 [µM]	SMILES
12.6 ± 0.298	Cc1ccc(C=CC(=O)c2cc(Cl)cc([N+](=O)[O-])c2O)c(C)c1 [Compound 8, 1-(5-Chloro-2-hydroxy-3-nitrophenyl)-3-(2,4-dimethylphenyl)prop-2-en-1-one]
8.45 ± 0.245	O=C(C=Cc1cccs1)c1cc(Cl)cc([N+](=O)[O-])c1O [Compound 9, 1-(5-Chloro-2-hydroxy-3-nitrophenyl)-3-(thiophen-2-yl)prop-2-en-1-one]
7.55 ± 0.265	O=C(C=Cc1ccc(F)cc1)c1cc(Cl)cc([N+](=O)[O-])c1O [Compound 5, 1-(5-Chloro-2-hydroxy-3-nitrophenyl)-3-(4-fluorophenyl)prop-2-en-1-one]
9.56 ± 0.263	COc1cc(C=CC(=O)c2cc(Cl)cc([N+](=O)[O-])c2O)ccc1OCc1ccccc1 [Compound 11, 3-(4-(Benzyloxy)-3-methoxyphenyl)-1-(5-chloro-2-hydroxy-3-nitrophenyl)prop-2-en-1-one]
3.14 ± 0.176	COc1ccc(C=CC(=O)c2cc(Cl)cc([N+](=O)[O-])c2O)cc1 [Compound 4, 1-(5-Chloro-2-hydroxy-3-nitrophenyl)-3-(4-methoxyphenyl)prop-2-en-1-one]
3.02 ± 0.087	CN(C)c1ccc(C=CC(=O)c2cc(Cl)cc([N+](=O)[O-])c2O)cc1 [Compound 6, 1-(5-Chloro-2-hydroxy-3-nitrophenyl)-3-(4-(dimethylamino)phenyl)prop-2-en-1-one]
6.97 ± 0.097	CCCOc1ccc(C=CC(=O)c2cc(Cl)cc([N+](=O)[O-])c2O)cc1OC [Compound 10, 1-(5-Chloro-2-hydroxy-3-nitrophenyl)-3-(3-methoxy-4-propoxyphenyl)prop-2-en-1-one]
5.54 ± 0.079	COc1cc(C=C2Oc3cc(Cl)cc([N+](=O)[O-])c3C2=O)ccc1OCc1ccccc1 [Compound 22, 2-(4-(Benzyloxy)-3-methoxybenzylidene)-6-chloro-4-nitrobenzofuran-3(2H)-one]

same assay, conditions: ratio of IC50 values vs standard KH2PO4

fold higher inhibition compared to KH2PO4 [fold]	SMILES
~2.6	COc1ccc(C=C2Oc3cc(Cl)cc([N+](=O)[O-])c3C2=O)cc1 [Compound 20, 6-Chloro-2-(4-methoxybenzylidene)-4-nitrobenzofuran-3(2H)-one]

tested on: alkaline phosphatase; experiment: Enzyme inhibition kinetic study; type: biochemical; details: inhibitor 0.00, 1.15, 2.30, 4.60 and 9.20 μM; substrate p-NPP
Method in brief: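 Enzyme, buffer and pre-incubation were as in the AP inhibition assay. p-NPP was used at 10, 5, 2.5, […] and 0.625 mM. Maximum initial velocities came from the linear part of absorbance over up to 10 min. Inhibition type was assigned from Lineweaver–Burk plots of 1/V vs. 1/[S].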

type of enzyme inhibition (Lineweaver–Burk plot)	SMILES
non-competitive	COc1ccc(C=C2Oc3cc(Cl)cc([N+](=O)[O-])c3C2=O)cc1 [Compound 20, 6-Chloro-2-(4-methoxybenzylidene)-4-nitrobenzofuran-3(2H)-one]
